Reference: ChEMBL document CHEMBL4017501, “Paralog Specificity Determines Subcellular Distribution, Action Mechanism, and Anticancer Activity of TRAP1 Inhibitors” (J Med Chem, 2017)
pIC50: −log10 of the molar value. Activity calls are given as the source filed them. The rule behind the calls is not given here.

How the values were obtained:
[1] = molecular target: T1, Heat shock protein 75 kDa, mitochondrial (Homo sapiens, UniProt Q12931); test: Inhibition of FITC3-labeled PU-H71 binding to recombinant human N-terminal His6-tagged TRAP1 (60 to 561 residues) expressed in Escherichia coli BL21(DE3) after 24 hrs by fluorescence polarization assay
T1 sequence (Q12931 whole entry): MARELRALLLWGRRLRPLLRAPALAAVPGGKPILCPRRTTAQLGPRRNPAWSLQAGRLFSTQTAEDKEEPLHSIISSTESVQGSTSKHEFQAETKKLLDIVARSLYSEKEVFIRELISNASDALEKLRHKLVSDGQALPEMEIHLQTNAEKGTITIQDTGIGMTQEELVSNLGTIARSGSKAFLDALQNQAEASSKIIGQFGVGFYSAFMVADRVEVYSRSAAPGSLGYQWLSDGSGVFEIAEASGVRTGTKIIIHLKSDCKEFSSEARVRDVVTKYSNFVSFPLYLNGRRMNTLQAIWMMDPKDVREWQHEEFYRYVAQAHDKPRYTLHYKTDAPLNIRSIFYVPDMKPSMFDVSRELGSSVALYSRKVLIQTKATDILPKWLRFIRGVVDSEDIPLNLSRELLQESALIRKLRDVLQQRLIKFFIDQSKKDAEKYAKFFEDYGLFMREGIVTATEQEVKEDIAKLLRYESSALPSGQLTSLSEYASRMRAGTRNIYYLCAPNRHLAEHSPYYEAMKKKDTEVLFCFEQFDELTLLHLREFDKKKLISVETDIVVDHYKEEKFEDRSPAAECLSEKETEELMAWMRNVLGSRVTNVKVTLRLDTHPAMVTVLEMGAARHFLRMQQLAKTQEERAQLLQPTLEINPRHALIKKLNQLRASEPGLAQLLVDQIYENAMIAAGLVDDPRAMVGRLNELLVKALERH
Method in brief: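 Recombinant TRAP1 (100 nM) incubated with 10 nM 1-FITC3 probe and varying inhibitor concentrations for 24 h at 4 °C. Buffer: PBS-type salts with 1 mM DTT, 2 mM MgCl2, 0.1 mg/mL BSA, 0.05% NP40, pH 7.3. Polarization (mP) scaled to maximum and minimum values; mean ± SEM of two independent experiments.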

[2] = molecular target: Heat shock protein HSP 90-alpha (Homo sapiens, UniProt P07900); test: Inhibition of FITC3-labeled PU-H71 binding to recombinant HSP90alpha (unknown origin) after 24 hrs by fluorescence polarization assay
[3] = molecular target: T2, Heat shock protein 75 kDa, mitochondrial (Homo sapiens) (UniProt Q12931); test: Inhibition of TRAP1 in human HeLa cells assessed as induction of mitochondrial ROS production after 6 hrs by Mito-Sox staining based flow cytometry; format: cell-based
T2 sequence (whole entry): T1 sequence (Q12931 whole entry)
Method in brief: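 HeLa cells given drug for 6 h, then stained with 200 nM Mito-SOX Red for 20 min at 37 °C. Cells washed with PBS, trypsinized, resuspended and analysed by flow cytometry for mitochondrial superoxide.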

[4] = molecular target: T2, Heat shock protein 75 kDa, mitochondrial (Homo sapiens); test: Inhibition of TRAP1 in human HeLa cells assessed as cytochrome c release at 20 uM after 4 hrs by Western blot method; format: cell-based
Method in brief: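 HeLa cells treated at 20 μM for 4 h. Mitochondrial fractionation performed; cytoplasmic fraction probed for cytochrome c by Western blot.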

pIC50 [1] | pIC50 [2] | inhibition [3] | inhibition [4] | SMILES
6.86 | 7.01 |  |  | COc1c(C)cnc(Cn2ncc3c(Cl)nc(N)nc32)c1C
 |  | inactive | inactive | COc1c(C)cnc(Cn2cnc3c(Cl)nc(N)nc32)c1C
